Results as given in ChEMBL document CHEMBL1132296, “Anticonvulsant and sodium channel-blocking properties of novel 10,11-dihydro-5H-dibenz[b,f]azepine-5-carboxamide derivatives” (J Med Chem, 1999).

Tests used:
Rattus norvegicus [1] = experiment: Compound was tested intraperitoneally for anticonvulsant activity by rotarod test; type: functional; settings: ip
Outline: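 Rats trained to stay 3 min on a 5-cm rod rotating at 6 rpm. Next day, compound ip in DMSO (2 mL/kg), placed on rod 15 min later at 6 rpm. Deficit = failure to hold equilibrium 1 min in each of three trials. 5–8 rats/group; TD50 from logistic fit.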

[2] = target: Sodium channel alpha subunits; brain (Types I, II, III) (Rattus norvegicus, UniProt P04775+P04774+P08104); experiment: Displacement of [3H]BTX from voltage-gated sodium channel of rat cortical synaptosomes; type: subcellular
[3] = target: T1, Sodium channel alpha subunits; brain (Types I, II, III) (Rattus norvegicus) (UniProt P04775+P04774+P08104); experiment: Percent inhibition of 22Na+ uptake by voltage sensitive sodium channel of rat cortical synaptosomes at 30 uM; type: functional, subcellular
T1 sequence (P04775 whole entry, looked up, other chains not shown): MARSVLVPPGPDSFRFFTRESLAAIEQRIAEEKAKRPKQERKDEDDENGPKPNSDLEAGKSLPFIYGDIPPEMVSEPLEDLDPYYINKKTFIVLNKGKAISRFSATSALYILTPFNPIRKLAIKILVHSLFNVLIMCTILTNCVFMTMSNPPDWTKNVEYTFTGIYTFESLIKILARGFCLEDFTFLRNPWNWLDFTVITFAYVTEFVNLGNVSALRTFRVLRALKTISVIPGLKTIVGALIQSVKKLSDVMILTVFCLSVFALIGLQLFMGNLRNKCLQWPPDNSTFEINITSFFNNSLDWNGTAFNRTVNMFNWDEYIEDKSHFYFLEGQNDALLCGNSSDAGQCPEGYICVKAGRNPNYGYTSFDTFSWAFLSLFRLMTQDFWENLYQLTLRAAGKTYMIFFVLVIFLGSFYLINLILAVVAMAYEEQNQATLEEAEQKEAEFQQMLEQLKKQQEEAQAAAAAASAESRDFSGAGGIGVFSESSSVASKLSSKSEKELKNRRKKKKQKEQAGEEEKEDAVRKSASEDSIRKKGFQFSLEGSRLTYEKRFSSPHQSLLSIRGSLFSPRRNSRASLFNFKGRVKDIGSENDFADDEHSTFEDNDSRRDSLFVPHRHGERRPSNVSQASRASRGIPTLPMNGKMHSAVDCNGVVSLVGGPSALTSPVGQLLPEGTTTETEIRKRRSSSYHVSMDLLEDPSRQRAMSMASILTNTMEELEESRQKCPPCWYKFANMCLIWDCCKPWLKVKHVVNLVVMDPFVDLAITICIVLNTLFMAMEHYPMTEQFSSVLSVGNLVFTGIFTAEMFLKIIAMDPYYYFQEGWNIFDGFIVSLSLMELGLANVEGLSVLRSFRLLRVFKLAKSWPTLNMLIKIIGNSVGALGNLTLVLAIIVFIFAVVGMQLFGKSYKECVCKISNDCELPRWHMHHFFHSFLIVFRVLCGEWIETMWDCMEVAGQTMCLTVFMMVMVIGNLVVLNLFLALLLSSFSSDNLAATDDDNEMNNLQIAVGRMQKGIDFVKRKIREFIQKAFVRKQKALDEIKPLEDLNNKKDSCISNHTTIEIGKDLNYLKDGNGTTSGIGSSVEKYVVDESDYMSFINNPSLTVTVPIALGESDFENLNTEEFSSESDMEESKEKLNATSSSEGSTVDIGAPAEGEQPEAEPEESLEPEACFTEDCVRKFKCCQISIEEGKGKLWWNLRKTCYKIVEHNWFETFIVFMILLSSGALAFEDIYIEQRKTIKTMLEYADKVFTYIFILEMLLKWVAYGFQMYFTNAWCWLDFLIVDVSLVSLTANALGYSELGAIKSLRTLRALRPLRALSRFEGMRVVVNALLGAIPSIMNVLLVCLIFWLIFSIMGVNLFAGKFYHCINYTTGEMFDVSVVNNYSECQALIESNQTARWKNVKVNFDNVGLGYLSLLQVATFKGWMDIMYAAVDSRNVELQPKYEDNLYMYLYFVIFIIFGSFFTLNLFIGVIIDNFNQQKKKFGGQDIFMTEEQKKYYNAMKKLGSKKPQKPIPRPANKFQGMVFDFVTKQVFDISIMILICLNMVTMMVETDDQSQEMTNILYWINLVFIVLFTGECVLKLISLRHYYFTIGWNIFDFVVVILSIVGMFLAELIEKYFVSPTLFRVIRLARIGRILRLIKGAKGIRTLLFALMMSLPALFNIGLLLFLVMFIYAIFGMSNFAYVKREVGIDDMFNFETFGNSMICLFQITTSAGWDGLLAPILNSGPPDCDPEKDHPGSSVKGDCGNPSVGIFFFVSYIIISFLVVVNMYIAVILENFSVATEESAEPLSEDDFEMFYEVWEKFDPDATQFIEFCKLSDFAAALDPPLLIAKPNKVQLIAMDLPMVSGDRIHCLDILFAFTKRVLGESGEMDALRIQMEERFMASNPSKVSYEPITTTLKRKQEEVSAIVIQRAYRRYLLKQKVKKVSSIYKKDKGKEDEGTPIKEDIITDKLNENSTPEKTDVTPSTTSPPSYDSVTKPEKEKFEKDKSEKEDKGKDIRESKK
T1 sequence (P08104 whole entry, looked up, other chains not shown): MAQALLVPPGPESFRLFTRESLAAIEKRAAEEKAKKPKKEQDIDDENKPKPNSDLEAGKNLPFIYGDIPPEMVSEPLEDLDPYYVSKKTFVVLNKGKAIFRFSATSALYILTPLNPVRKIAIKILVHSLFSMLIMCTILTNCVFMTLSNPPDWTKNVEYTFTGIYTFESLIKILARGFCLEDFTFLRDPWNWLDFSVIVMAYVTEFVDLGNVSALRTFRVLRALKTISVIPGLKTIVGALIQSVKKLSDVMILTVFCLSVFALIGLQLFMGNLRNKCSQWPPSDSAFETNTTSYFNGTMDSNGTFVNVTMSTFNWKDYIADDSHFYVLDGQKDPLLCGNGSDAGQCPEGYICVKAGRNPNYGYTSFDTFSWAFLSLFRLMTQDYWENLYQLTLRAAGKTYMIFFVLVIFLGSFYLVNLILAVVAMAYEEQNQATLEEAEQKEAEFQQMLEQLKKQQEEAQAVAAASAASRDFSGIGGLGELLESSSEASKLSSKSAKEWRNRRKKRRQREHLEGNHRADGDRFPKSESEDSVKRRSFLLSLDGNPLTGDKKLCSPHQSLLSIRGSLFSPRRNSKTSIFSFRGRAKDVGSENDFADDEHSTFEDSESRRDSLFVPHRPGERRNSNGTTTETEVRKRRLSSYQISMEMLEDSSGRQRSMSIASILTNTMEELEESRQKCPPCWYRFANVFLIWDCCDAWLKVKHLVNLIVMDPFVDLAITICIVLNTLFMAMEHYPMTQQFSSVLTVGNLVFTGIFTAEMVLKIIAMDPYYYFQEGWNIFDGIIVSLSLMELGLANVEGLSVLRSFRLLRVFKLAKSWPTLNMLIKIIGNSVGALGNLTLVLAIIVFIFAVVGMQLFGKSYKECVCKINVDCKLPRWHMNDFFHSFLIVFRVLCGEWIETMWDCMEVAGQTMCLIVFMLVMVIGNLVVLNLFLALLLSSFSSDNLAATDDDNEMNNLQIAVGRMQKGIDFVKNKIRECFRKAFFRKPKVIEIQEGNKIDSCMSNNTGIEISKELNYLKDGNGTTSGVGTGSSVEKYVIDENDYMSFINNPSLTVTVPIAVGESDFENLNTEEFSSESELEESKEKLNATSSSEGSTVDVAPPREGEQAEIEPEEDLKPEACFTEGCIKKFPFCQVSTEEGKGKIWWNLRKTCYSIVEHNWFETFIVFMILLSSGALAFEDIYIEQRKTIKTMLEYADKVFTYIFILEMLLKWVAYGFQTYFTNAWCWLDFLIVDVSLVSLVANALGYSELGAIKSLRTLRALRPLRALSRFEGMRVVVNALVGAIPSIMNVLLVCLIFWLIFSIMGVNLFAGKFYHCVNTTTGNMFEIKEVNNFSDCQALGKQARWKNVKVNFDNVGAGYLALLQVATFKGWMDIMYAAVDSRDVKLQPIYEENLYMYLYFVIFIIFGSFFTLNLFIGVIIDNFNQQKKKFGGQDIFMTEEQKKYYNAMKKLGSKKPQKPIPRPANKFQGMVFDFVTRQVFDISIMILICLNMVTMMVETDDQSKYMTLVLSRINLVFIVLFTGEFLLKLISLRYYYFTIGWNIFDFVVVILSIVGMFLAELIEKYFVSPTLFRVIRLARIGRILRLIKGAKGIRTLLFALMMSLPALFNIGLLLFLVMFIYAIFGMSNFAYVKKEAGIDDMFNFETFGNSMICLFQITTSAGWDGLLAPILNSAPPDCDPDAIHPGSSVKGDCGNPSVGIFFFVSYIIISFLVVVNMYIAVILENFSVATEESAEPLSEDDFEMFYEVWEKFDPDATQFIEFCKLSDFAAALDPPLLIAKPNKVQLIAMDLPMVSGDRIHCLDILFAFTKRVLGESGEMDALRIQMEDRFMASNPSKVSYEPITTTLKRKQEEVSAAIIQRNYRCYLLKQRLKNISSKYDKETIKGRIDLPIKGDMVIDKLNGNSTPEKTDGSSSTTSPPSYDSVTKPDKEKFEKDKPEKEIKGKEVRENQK

Rattus norvegicus [4] = experiment: t max was for the anticonvulsant effect was tested in rats administered by gastric tube; t max; type: functional, organism-based; settings: Stomach
[5] = target: T1, Sodium channel alpha subunits; brain (Types I, II, III) (Rattus norvegicus); experiment: Percent inhibition of 22Na+ uptake by voltage sensitive sodium channel of rat cortical synaptosomes at 100 uM; type: functional, subcellular
[6] = target: T1, Sodium channel alpha subunits; brain (Types I, II, III) (Rattus norvegicus); experiment: Percent inhibition of 22Na+ uptake by voltage sensitive sodium channel of rat cortical synaptosomes at 300 uM; type: functional, subcellular
Rattus norvegicus [7] = experiment: Compound was tested for anticonvulsant activity administered by gastric tube in rat by MES test; type: functional
Outline: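 Rats, oral by gastric tube, tested at t_max. Rats were pre-screened in a first MES session through corneal electrodes after oxibuprocaine eye drops, and only typical tonic–clonic convulsers were kept. Next day, compound or vehicle, then MES sessions 2 or 4 h and 6, 8 or 12 h post-dose. Endpoint was abolition of hindleg tonic extension. 5–8 rats/group; ED50 from logistic fit.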

Rattus norvegicus [8] = experiment: t max for anticonvulsant activity was tested in rats intraperitoneally; type: functional, organism-based
Rattus norvegicus [9] = experiment: Compound was tested for anticonvulsant activity administered by gastric tube in rat by rotarod test; type: functional
Rattus norvegicus [10] = experiment: Compound was tested intraperitoneally for anticonvulsant activity against MES-induced seizures in rat by MES test; type: functional; settings: ip
Outline: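 Intraperitoneal dosing to rats, MES given at t_max. Corneal electrodes after oxibuprocaine eye drops; abolition of hindleg tonic extensor component as endpoint. 5–8 rats/group; ED50 from logistic equation fit.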

Rattus norvegicus [11] = species: Rattus norvegicus; experiment: Compound was tested for anticonvulsant activity against MES-induced seizures in rat; design: concentration or dose not given beside the values
Rattus norvegicus [12] = species: Rattus norvegicus; experiment: Protective index value of the compound, given by gastric tube (TD50/ED50); type: functional, Stomach
Outline: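 Ratio TD50/ED50 from oral (gastric tube) rotarod and MES tests in rats at t_max. Both values come from logistic fits, 5–8 rats/group.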

Rattus norvegicus [13] = experiment: Protective index value of the compound, given by intraperitoneally (TD50/ED50); type: functional
Outline: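 Ratio TD50/ED50 from intraperitoneal rotarod and MES tests in rats. Both values come from logistic fits, 5–8 rats/group.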

[14] = target: T1, Sodium channel alpha subunits; brain (Types I, II, III) (Rattus norvegicus); settings: 300 uM

Structure (SMILES) | TD50 (Rattus norvegicus [1]) | Tmax (Rattus norvegicus [8]) | ED50 (Rattus norvegicus [10]) | Protection (Rattus norvegicus [11]) | further results
NC(=O)N1c2ccccc2C=Cc2ccccc21 [CARBAMAZEPINE] | 27.4 mg/kg | 15 min | 3.4 mg/kg | – | IC50 [2]: 210 µM; inhibition [3]: 22.6%; Tmax (Rattus norvegicus [4]): 120 min; inhibition [5]: 44.3%; inhibition [6]: 64.8%; ED50 (Rattus norvegicus [7]): 5.4 mg/kg; TD50 (Rattus norvegicus [9]): 251 mg/kg
CC(C)(C)C(=O)OC1Cc2ccccc2N(C(N)=O)c2ccccc21 (centres undefined) | – | – | – | 6.5% | –
NC(=O)N1c2ccccc2CC(OC(=O)CCl)c2ccccc21 (centres undefined) | – | – | – | 0.5% | –
NC(=O)N1c2ccccc2CC(OC(=O)Cc2ccc([N+](=O)[O-])cc2)c2ccccc21 (centres undefined) | – | – | – | 13.8% | –
CCCC(CCC)C(=O)OC1Cc2ccccc2N(C(N)=O)c2ccccc21 (centres undefined) | – | – | – | 0.2% | –
CCCCCCCCCCCCCCCCCC(=O)OC1Cc2ccccc2N(C(N)=O)c2ccccc21 (centres undefined) | – | – | – | 0.8% | –
CCCC(=O)OC1Cc2ccccc2N(C(N)=O)c2ccccc21 (centres undefined) | – | – | – | 34.2% | –
CC(Cl)C(=O)OC1Cc2ccccc2N(C(N)=O)c2ccccc21 (centres undefined) | – | – | – | 3.9% | –
CC(=O)O[C@H]1Cc2ccccc2N(C(N)=O)c2ccccc21 [ESLICARBAZEPINE ACETATE] | 78.6 mg/kg | 15 min | 6.3 mg/kg | 100% | Protective index (Rattus norvegicus [12]): 76.3; IC50 [2]: 138 µM; inhibition [3]: 52.6%; Tmax (Rattus norvegicus [4]): 120 min; inhibition [5]: 73.4%; inhibition [6]: 95.6%; ED50 (Rattus norvegicus [7]): 4.7 mg/kg; Protective index (Rattus norvegicus [13]): 12.5; TD50 (Rattus norvegicus [9]): 359 mg/kg
CC(=O)O[C@@H]1Cc2ccccc2N(C(N)=O)c2ccccc21 | 135 mg/kg | 60 min | 18 mg/kg | 5.9% | Protective index (Rattus norvegicus [12]): >91.7; IC50 [2]: 113 µM; inhibition [3]: 17.9%; Tmax (Rattus norvegicus [4]): 480 min; inhibition [5]: 57.7%; inhibition [6]: 73.2%; ED50 (Rattus norvegicus [7]): 10.9 mg/kg; Protective index (Rattus norvegicus [13]): 7.5; TD50 (Rattus norvegicus [9]): > 1000 mg/kg
CCCC(CC)C(=O)OC1Cc2ccccc2N(C(N)=O)c2ccccc21 (centres undefined) | – | – | – | -12.8% | –
NC(=O)N1c2ccccc2CC(=O)c2ccccc21 [OXCARBAZEPINE] | 40.1 mg/kg | 5 min | 6.1 mg/kg | – | inhibition [14]: 76.2%; IC50 [2]: 161 µM; inhibition [3]: 31.2%; Tmax (Rattus norvegicus [4]): 120 min; inhibition [5]: 50.2%; ED50 (Rattus norvegicus [7]): 10 mg/kg; TD50 (Rattus norvegicus [9]): > 1000 mg/kg
NC(=O)N1c2ccccc2C[C@@H](O)c2ccccc21 | 97.4 mg/kg | 30 min | 17.9 mg/kg | – | –
NC(=O)N1c2ccccc2CC(OC(=O)CBr)c2ccccc21 (centres undefined) | – | – | – | 15.1% | –
CC(=O)Oc1ccccc1C(=O)OC1Cc2ccccc2N(C(N)=O)c2ccccc21 (centres undefined) | – | – | – | 10.2% | –
CC(=O)OC1Cc2ccccc2N(C(N)=O)c2ccccc21 (centres undefined) | 130 mg/kg | 5 min | 13.1 mg/kg | 54.4% | Protective index (Rattus norvegicus [12]): 31.7; IC50 [2]: 141 µM; inhibition [3]: 42.2%; Tmax (Rattus norvegicus [4]): 120 min; inhibition [5]: 61.8%; inhibition [6]: 82.1%; ED50 (Rattus norvegicus [7]): 13.5 mg/kg; Protective index (Rattus norvegicus [13]): 9.9; TD50 (Rattus norvegicus [9]): 428 mg/kg
NC(=O)N1c2ccccc2C[C@H](O)c2ccccc21 [ESLICARBAZEPINE] | 96.6 mg/kg | 30 min | 17.1 mg/kg | – | –
CCC(=O)OC1Cc2ccccc2N(C(N)=O)c2ccccc21 (centres undefined) | – | – | – | 40.6% | –
COc1ccc(CC(=O)OC2Cc3ccccc3N(C(N)=O)c3ccccc32)cc1 (centres undefined) | – | – | – | 8.1% | –
NC(=O)N1c2ccccc2CC(OC=O)c2ccccc21 (centres undefined) | – | – | – | 32.1% | –
CCOC(=O)OC1Cc2ccccc2N(C(N)=O)c2ccccc21 (centres undefined) | – | – | – | 18.3% | –
NC(=O)N1c2ccccc2CC(OC(=O)c2cccnc2)c2ccccc21 (centres undefined) | – | – | – | 32.8% | –
NC(=O)N1c2ccccc2CC(OC(=O)c2ccccc2)c2ccccc21 (centres undefined) | – | – | – | 17.2% | –
NC(=O)N1c2ccccc2CC(O)c2ccccc21 (centres undefined) [LICARBAZEPINE] | 89.3 mg/kg | 15 min | 14.6 mg/kg | – | –
